Assay outcomes as filed in PubChem BioAssay.
Rows were chosen to be rich in hits. Some 0.92% of all compounds tested hit in one or more screens of this group.
RAD54 inh – inhibitors of human RAD54 branch migration. actives 0.14% (n = 360,000). Q92698. AID 602329. inhibition, % at 10.4 µM. RAD54 Holliday junction branch migration, FAM/BHQ fluorescence;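 active = mean normalized replicate activity at least 40 and at least half of replicates scoring 40 or more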;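 also: inhibitors cause a drop in the FAM fluorescence signal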
Target sequence (Q92698 whole entry, looked up): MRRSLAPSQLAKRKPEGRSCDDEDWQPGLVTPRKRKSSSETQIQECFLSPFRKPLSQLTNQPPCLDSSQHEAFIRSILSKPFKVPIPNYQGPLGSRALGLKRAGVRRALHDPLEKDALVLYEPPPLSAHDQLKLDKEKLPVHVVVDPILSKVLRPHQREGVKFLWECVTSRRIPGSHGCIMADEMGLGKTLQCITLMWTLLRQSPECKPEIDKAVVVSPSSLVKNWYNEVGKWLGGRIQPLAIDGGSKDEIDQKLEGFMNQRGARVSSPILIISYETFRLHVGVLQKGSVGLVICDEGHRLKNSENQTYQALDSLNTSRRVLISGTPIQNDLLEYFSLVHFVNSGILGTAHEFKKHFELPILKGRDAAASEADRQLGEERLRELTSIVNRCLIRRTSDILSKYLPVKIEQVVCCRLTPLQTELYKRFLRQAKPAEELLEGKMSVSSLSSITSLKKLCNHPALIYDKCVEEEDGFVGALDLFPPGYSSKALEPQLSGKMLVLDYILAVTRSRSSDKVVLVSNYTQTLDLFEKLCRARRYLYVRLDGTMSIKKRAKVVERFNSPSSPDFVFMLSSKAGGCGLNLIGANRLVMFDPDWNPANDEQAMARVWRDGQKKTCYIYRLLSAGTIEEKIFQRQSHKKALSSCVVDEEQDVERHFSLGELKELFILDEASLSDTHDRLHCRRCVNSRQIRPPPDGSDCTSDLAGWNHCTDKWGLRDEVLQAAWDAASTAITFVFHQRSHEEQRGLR
RAD52 inh – inhibitors of human RAD52 DNA annealing | AID 651710 | P43351 | actives 0.46% (n = 360,000) | recombinant RAD52 DNA annealing, FRET fluorescence | inhibition, % at 18.7 µM;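 active = every replicate showing at least 50% inhibition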
N-glyco inh – N-linked glycosylation inhibition; D54 ERlucT glycosylation luciferase reporter, 24 h; percent of 100 nM tunicamycin response; reporter increase, % at 12.5 µM; actives 0.23% (n = 360,000); AID 588692;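 active = mean luciferase reporter signal, scaled so untreated is 0 and the glycosylation-blocking control 100, at or above a set limit in every replicate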;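 also: luciferase carries N-glycosylation sites so blocking glycosylation raises the light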
MLL AF4-AF9 inh – MLL-AF4/AF9 protein interaction inhibition; P42568; AlphaScreen, biotin-AF4 peptide binding to FLAG-AF9; inhibition, % at 10 µM; actives 0.47% (n = 350,000); AID 651704;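 active = every replicate reaching a set inhibition limit, whatever the replicate mean, cut at about 25% in these data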
FN deposition inh – fibronectin deposition inhibition | inhibition, % at 12.6 µM | AID 743247 | actives 0.086% (n = 350,000) | AH1F fibroblasts, Alexa488-fibronectin deposition fluorescence, overnight;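 active = mean inhibition across replicates of 30% or more, regardless of how many single replicates reach that level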
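Material: AH1F fibroblasts assembling fluorescent fibronectin matrix; amount: 10000 AH1F cells/well; medium: DMEM, 2% serum; reagent: Alexa488-fibronectin, 24 nM final in well; dosing: single compound dose, delivered by pin transfer; incubation: 1 h adhesion, overnight exposure; detection: fluorescence after three HBSS washes, excitation 485 nm, emission 525 nm; measure: fibronectin deposition inhibition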
Each line names hits and unclear results; the compound was inactive in the other large screens; ! = a repeat was not active.

C[C@@H]1CN([C@H](C)CO)C(=O)c2cccc(NS(=O)(=O)c3ccccc3)c2O[C@H]1CN(C)Cc1ccc(C(F)(F)F)cc1	none (no result: N-glyco inh, FN deposition inh)
NC(N)=N/N=C/c1ccccc1	none (no result: RAD54 inh, RAD52 inh, MLL AF4-AF9 inh)
Oc1cccc2cc(Nc3ccccc3)cnc12	MLL AF4-AF9 inh 29.5
CN(C)CC/C=C1/c2ccccc2Sc2ccc(Cl)cc21	MLL AF4-AF9 inh 26.9!
N#Cc1ccccc1Sc1ccccc1C(=O)NCC(c1ccco1)N1CCCC1 (centres undefined)	MLL AF4-AF9 inh 27.1 (no result: RAD54 inh)
O=C(N/N=C/c1cc(Br)cc(Br)c1O)c1cccc(S(=O)(=O)N2CCOCC2)c1	none (no result: RAD54 inh)
CC(=O)N(C)C[C@H]1Oc2cc(-c3ccc(C#N)cc3)ccc2S(=O)(=O)N([C@H](C)CO)C[C@@H]1C	none (no result: N-glyco inh)
CCCCCCC(=O)N(O)C1CC(=O)N(Cc2ccccc2)C1=O (centres undefined)	N-glyco inh 49.2 (no result: RAD52 inh)
CCCC(=O)Nc1ccc2c(c1)OC[C@@H](C)N(Cc1cncnc1)C[C@@H](C)[C@@H](OC)CN(C)C2=O	MLL AF4-AF9 inh 44.5 (no result: N-glyco inh)
COCCCNc1nc(N)c([N+](=O)[O-])c(Nc2cc(OC)ccc2OC)n1	none
CO[C@H]1CN(C)C(=O)c2ccc(NC(=O)Nc3cc(Cl)cc(Cl)c3)cc2OC[C@@H](C)NC[C@H]1C	RAD52 inh 63.8 (no result: N-glyco inh, MLL AF4-AF9 inh)
Cc1cc(Br)cc2c(C(=O)Nc3c(C)n(C)n(-c4ccccc4)c3=O)cc(-c3cccs3)nc12	N-glyco inh 40.8 (no result: RAD54 inh, RAD52 inh, MLL AF4-AF9 inh, FN deposition inh)
O=C(c1cccnc1)N1CC(=O)N2[C@H](C1)[C@H](c1ccc(-c3ccc(F)cc3)cc1)[C@@H]2CO	MLL AF4-AF9 inh 31.2 (no result: RAD54 inh, N-glyco inh, FN deposition inh)
C[C@@H]1CN([C@H](C)CO)C(=O)c2cc(NS(=O)(=O)c3ccc(Cl)cc3)ccc2O[C@@H](C)CCCCO[C@@H]1CN(C)CC1CCCCC1	none (no result: RAD52 inh, N-glyco inh, MLL AF4-AF9 inh, FN deposition inh)
CCCCOc1ccc(C(C)NC(=O)C2CCCN(S(=O)(=O)CCC)C2)cc1 (centres undefined)	FN deposition inh 32.6 (no result: RAD52 inh, MLL AF4-AF9 inh)
COc1cc(/C=C/C(=O)Nc2ccc(C)cc2)cc(OC)c1OC	none (no result: RAD54 inh, RAD52 inh, MLL AF4-AF9 inh)
NCCCNCCCCNCCCN	RAD52 inh 110.7, MLL AF4-AF9 inh inconclusive (no result: FN deposition inh)
COC(=O)CCCCC1SCC2NC(=O)NC21O (centres undefined)	MLL AF4-AF9 inh 54.1 (no result: RAD54 inh, FN deposition inh)
O=C(C[C@@H]1CC[C@H]2[C@@H](COC[C@H](O)CN2S(=O)(=O)c2ccc(F)cc2)O1)NCCN1CCCCC1	none (no result: N-glyco inh)
COc1ccc(-c2oc3ccccc3c(=O)c2OCC(=O)O)cc1	none (no result: RAD54 inh)
COc1cc(C2CC(=O)Oc3c(C(CCN4CCN(c5ccccc5)CC4)c4ccc(N(C)C)cc4)c(OC)cc(OC)c32)cc(OC)c1OC (centres undefined)	none
CO[C@@H]1CN(C)C(=O)c2cc(NC(=O)Nc3cc(Cl)cc(Cl)c3)ccc2OC[C@H](C)NC[C@H]1C	RAD52 inh 56.5 (no result: RAD54 inh, N-glyco inh, MLL AF4-AF9 inh)
C/C=C/c1ccc([C@@H]2[C@@H](CO)N(C(=O)CC)[C@@H]2CNC(=O)CC2CC2)cc1	none (no result: RAD52 inh, N-glyco inh, MLL AF4-AF9 inh)
COc1ccc2c3c(n(C)c2c1)[C@H](CO)N(Cc1ccccc1)CC31CN(S(C)(=O)=O)C1	none (no result: RAD54 inh, RAD52 inh, N-glyco inh, FN deposition inh)
CCCCNC(=O)Nc1nc2ccc(CC)cc2s1	FN deposition inh 34.0 (no result: RAD54 inh)
NNC(=O)c1ccc(OCC2CC(c3ccc(Cl)cc3)=NO2)cc1 (centres undefined)	N-glyco inh 52.3
CN1C(=O)c2cc(NC(=O)Cc3ccccc3)ccc2OC[C@H]2O[C@H](CC(=O)NC3CCC3)CC[C@@H]21	none (no result: N-glyco inh)
O=C(NCC1CC1)[C@H]1[C@H](CO)[C@H]2Cn3c(ccc(-c4cccnc4)c3=O)[C@@H]1N2Cc1nccs1	none (no result: N-glyco inh, FN deposition inh)
COc1cccc(N2[C@@H](CC(C)=O)c3ccc(/C=C/C(C)=O)cc3S2(=O)=O)c1	N-glyco inh 37.7
Cc1ccc(S(=O)(=O)c2ccc([N+](=O)[O-])o2)cc1	FN deposition inh 48.6 (no result: RAD54 inh)
O=C(C=Cc1ccccc1O)c1ccccc1O	N-glyco inh 33.2
O=C(C[C@@H]1C=C[C@@H](NC(=O)c2ccncc2)[C@H](CO)O1)NCC1CC1	none (no result: N-glyco inh)
CC(=O)[C@@]1(O)Cc2c(O)c3c(c(O)c2[C@H](O[C@H]2C[C@H](N)[C@H](O)[C@H](C)O2)C1)C(=O)c1ccccc1C3=O	MLL AF4-AF9 inh 25.5
CCN(CC)CCNC(=O)c1ccc(NC(=O)/C=C/c2cc(OC)c(OC)c(OC)c2)cc1	RAD54 inh 62.2
CCN1/C(=C/c2ccc3cc(C)cc(C)c3[n+]2CC)Sc2cc(C)ccc21	MLL AF4-AF9 inh 27.6
Cc1cccc(-c2ccc([C@H]3[C@H]4CN(C(=O)c5cccnc5)CC(=O)N4[C@H]3CO)cc2)c1	MLL AF4-AF9 inh 35.7 (no result: RAD54 inh, N-glyco inh, FN deposition inh)
CN1CCN(C(=O)c2cccc(-c3cc(O)c4ncccc4c3)c2)CC1	none (no result: MLL AF4-AF9 inh)
CN(CCc1ccccc1)C(=O)c1ccc(NC(=O)Cc2cccc(NC(=O)C3CCN(C(=O)C4CCCC4)CC3)c2)cc1	none
COc1ccc(C2N(c3ccc(Cl)cc3)N=C(C(C)=O)N(C)N2C(C)=O)cc1 (centres undefined)	MLL AF4-AF9 inh 27.7 (no result: RAD54 inh)
Cc1noc(C)c1NC(=O)N[C@H]1CC[C@H](CC(=O)Nc2ccc(-c3ccccc3)cc2)O[C@@H]1CO	none (no result: N-glyco inh)
CCCn1c(=O)c2ccccc2n2c(SCCNCCO)nnc12	MLL AF4-AF9 inh 26.7
C[C@H]1CCCCO[C@@H](CN(C)Cc2ccc3c(c2)OCO3)[C@@H](C)CN([C@@H](C)CO)C(=O)c2cc(N(C)C)ccc2O1	none (no result: N-glyco inh, FN deposition inh)
COc1cc(-c2cnc3c(NC(C)=O)cc(-c4ccccc4CN(C)C)cn23)cc(OC)c1OC	N-glyco inh 40.1
Cc1ccc(Cc2c(C)nc3nc(SCC(=O)NCCCN4CCCCCC4)nn3c2C)cc1	MLL AF4-AF9 inh 32.7 (no result: RAD54 inh, N-glyco inh)
CCCNC(=O)C[C@@H]1CC[C@@H]2[C@H](COC[C@H](O)CN2C(=O)Nc2cccc(Cl)c2)O1	none (no result: N-glyco inh)
COc1ccccc1NC(=O)N1CCCCN2[C@H](CO)[C@H](c3ccc(-c4cccc(C)c4)cc3)[C@H]2C1	none (no result: N-glyco inh, FN deposition inh)
CO[C@H]1CN(C)C(=O)c2ccc(NC(=O)Nc3cc(Cl)cc(Cl)c3)cc2OC[C@@H](C)NC[C@@H]1C	RAD52 inh 52.4 (no result: N-glyco inh)
COc1ccccc1NC(=O)N1CCCCN2[C@@H](CO)[C@@H](c3ccc(-c4ccccc4)cc3)[C@@H]2C1	RAD52 inh 50.4 (no result: N-glyco inh, FN deposition inh)
Oc1cc(Nc2ccccc2)cc2cccnc12	N-glyco inh 37.6 (no result: FN deposition inh)
C[C@H]1CN([C@@H](C)CO)C(=O)c2cc(NC(=O)Cn3cnnn3)ccc2O[C@@H]1CN(C)Cc1ccc(C(=O)O)cc1	none (no result: N-glyco inh, FN deposition inh)
CN(C)c1ccc(/C=C2\SC(=O)N(CC(O)Cn3c4ccccc4c4ccccc43)C2=O)cc1 (centres undefined)	none (no result: RAD52 inh, MLL AF4-AF9 inh)
CCN(CC)CCN(C(=O)C1=COCCO1)c1nc2ccc(C)cc2s1	none
O=C(/C=C/Sc1ccc(C(F)(F)F)cn1)c1ccccc1	N-glyco inh 37.3 (no result: MLL AF4-AF9 inh)
COc1ccccc1NC(=O)N1CCCCN2[C@@H](CO)[C@H](c3ccc(-c4ccccc4)cc3)[C@@H]2C1	RAD52 inh 67.2 (no result: N-glyco inh, FN deposition inh)
C=CCNC(=O)/C(C#N)=C/c1c(C)nn(-c2ccc(Cl)cc2)c1Cl	N-glyco inh 26.2 (no result: RAD54 inh)
CCCN1C[C@@H](C)[C@H](OC)CN(C)C(=O)c2ccc(NC(=O)c3cccc(F)c3)cc2OC[C@@H]1C	MLL AF4-AF9 inh 45.0 (no result: N-glyco inh)
O=C(Nc1cccc(CNCCc2c[nH]c3ccccc23)c1)c1ccccc1Cl	MLL AF4-AF9 inh 34.6
